Results published in PMC5362268 (Cell, 2017).
Residues, ends and D or L forms follow the SMILES beside them. *: point of attachment. Cbz = O=C(OCc1ccccc1)*

How the values were obtained:
DLD-1 cells = test: Pan-RAS siRNA knockdown and viability; format: cell-based, human; settings: si-panRAS vs non-targeting siRNA, 24 h, CellTiter-Glo
Outline: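 DLD-1 cells reverse-transfected in 6-well plates with siRNA pools against HRAS, KRAS and NRAS, or a non-targeting pool. Cells then re-suspended in serum-free RPMI and seeded at 10,000 cells/well in 384-well plates overnight. Dilution series added from 10× stocks in serum-free Opti-mem; 24 h incubation; viability by CellTiter-Glo.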

[1] = tested on: BRAF^V600E-CAAX-expressing MEF cells; test: Viability assay in mouse embryo fibroblasts; format: cell-based; settings: compared with Kras^lox/lox MEFs

| SMILES | effect of combined HRAS, NRAS and KRAS knockdown on compound lethality (DLD-1 cells) | sensitivity of BRAF^V600E-CAAX-expressing cells [1] |
| --- | --- | --- |
| CC(C)C[C@@H](C=O)NC(=O)[C@H](CC(C)C)NC(=O)[C@H](CC(C)C)NC(=O)OCc1ccccc1 [MG132, reference compound] (Cbz-Leu-Leu-Leu-aldehyde) | did not sensitize | – |
| CCCS(=O)(=O)Nc1ccc(F)c(C(=O)c2c[nH]c3ncc(-c4ccc(Cl)cc4)cc23)c1F [vemurafenib, reference compound] | – | more sensitive |
